Results reported in ChEMBL document CHEMBL1926627, “Synthesis and evaluation of novel modified γ-lactam prostanoids as EP4 subtype-selective agonists” (Bioorg Med Chem, 2012).
pEC50, pKi: −log10 of the molar value.

Target: T1, Prostaglandin E2 receptor EP3 subtype (Mus musculus, UniProt P30557)
T1 sequence (P30557 whole entry): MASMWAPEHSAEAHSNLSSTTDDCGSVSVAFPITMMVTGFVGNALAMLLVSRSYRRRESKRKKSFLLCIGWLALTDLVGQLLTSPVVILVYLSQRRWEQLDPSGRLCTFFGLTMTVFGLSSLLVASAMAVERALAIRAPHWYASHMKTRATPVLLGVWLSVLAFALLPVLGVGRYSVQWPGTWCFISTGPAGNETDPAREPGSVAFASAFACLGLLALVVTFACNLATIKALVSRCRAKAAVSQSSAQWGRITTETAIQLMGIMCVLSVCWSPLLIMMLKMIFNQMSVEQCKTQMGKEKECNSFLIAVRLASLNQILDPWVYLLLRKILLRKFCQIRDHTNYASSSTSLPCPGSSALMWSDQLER
Assay: Displacement of [3H]-PGE2 from mouse EP3 receptor expressed in CHO cells after 60 mins by liquid scintillation counter
Type: cell-based
Settings: not given
Method in brief: (§1)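 Membranes from CHO cells stably expressing mouse EP1–4, incubated with 2.5 nM [³H]PGE₂ and test compound at various concentrations in 10 mM KH₂PO₄–KOH, 1 mM EDTA, 10 mM MgCl₂, 0.1 mM NaCl, pH 6.0. Incubated 25 °C, 60 min (EP1: 20 min). Filtration on GF/B, ice-cold buffer wash, scintillation counting. Nonspecific binding with excess unlabeled PGE₂. IC50 from regression curve; Ki = IC50/(1+[L]/Kd).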

Structure (SMILES) | pKi
COCc1cccc(C[C@H](O)/C=C/[C@H]2CCC(=O)N2CCCCCCC(=O)O)c1 | < 5.00
COCc1cccc(C[C@H](O)/C=C/[C@H]2CCC(=S)N2CCCCCCC(=O)O)c1 | 5.20

The remaining lines, values ahead:

pKi | Structure (SMILES)
5.55 | Cc1cccc(C[C@H](O)/C=C/[C@H]2COC(=O)N2CCSCCCC(=O)O)c1
7.19 | CCc1cccc(C[C@H](O)/C=C/[C@H]2CSC(=O)N2CCSCCCC(=O)O)c1
6.01 | Cc1cccc(C[C@H](O)/C=C/[C@H]2CCC(=S)N2CCSCCCC(=O)O)c1

System: not listed separately
Assay: Volume of distribution at steady state in rat at 0.1 mg/kg, iv and 1 mg/kg, po
Type: ADME, organism-based
Settings: in vivo, read-out: Vdss
Method in brief: (§2)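 Rat pharmacokinetics measured after 1 mg/kg po and 0.1 mg/kg iv dosing.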

Structure (SMILES) | Vd
COCc1cccc(C[C@H](O)/C=C/[C@H]2CCC(=O)N2CCCCCCC(=O)O)c1 | 0.386 L/kg
COCc1cccc(C[C@H](O)/C=C/[C@H]2CCC(=S)N2CCCCCCC(=O)O)c1 | 0.53 L/kg

Results, then the molecule that gave them:

Vd | Structure (SMILES)
0.291 L/kg | Cc1cccc(C[C@H](O)/C=C/[C@H]2COC(=O)N2CCSCCCC(=O)O)c1
0.538 L/kg | CCc1cccc(C[C@H](O)/C=C/[C@H]2CSC(=O)N2CCSCCCC(=O)O)c1
1.76 L/kg | Cc1cccc(C[C@H](O)/C=C/[C@H]2CCC(=S)N2CCSCCCC(=O)O)c1

Target: Prostaglandin E2 receptor EP4 subtype (Mus musculus, UniProt P32240)
Sequence (P32240 whole entry): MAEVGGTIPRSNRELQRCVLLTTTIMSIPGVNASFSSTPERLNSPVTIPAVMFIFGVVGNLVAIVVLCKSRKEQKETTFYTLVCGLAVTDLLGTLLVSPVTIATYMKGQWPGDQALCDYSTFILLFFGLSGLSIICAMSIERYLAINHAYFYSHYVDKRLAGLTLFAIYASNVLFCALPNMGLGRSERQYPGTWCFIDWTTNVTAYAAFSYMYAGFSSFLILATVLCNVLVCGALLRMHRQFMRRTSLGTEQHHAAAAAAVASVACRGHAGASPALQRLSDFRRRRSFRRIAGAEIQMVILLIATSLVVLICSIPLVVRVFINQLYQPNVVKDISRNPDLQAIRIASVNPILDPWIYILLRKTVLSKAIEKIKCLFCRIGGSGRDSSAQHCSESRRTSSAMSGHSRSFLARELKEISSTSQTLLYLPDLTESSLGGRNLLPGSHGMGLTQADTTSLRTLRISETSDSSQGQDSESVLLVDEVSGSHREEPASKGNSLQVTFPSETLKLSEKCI
Assay: Displacement of [3H]-PGE2 from mouse EP4 receptor expressed in CHO cells after 60 mins by liquid scintillation counter
Type: cell-based
Settings: not given
Method in brief: as §1

Structure (SMILES) | pKi
COCc1cccc(C[C@H](O)/C=C/[C@H]2CCC(=O)N2CCCCCCC(=O)O)c1 | 8.00
COCc1cccc(C[C@H](O)/C=C/[C@H]2CCC(=S)N2CCCCCCC(=O)O)c1 | 8.70

Other lines, results leading:

pKi | Structure (SMILES)
8.60 | Cc1cccc(C[C@H](O)/C=C/[C@H]2COC(=O)N2CCSCCCC(=O)O)c1
9.06 | CCc1cccc(C[C@H](O)/C=C/[C@H]2CSC(=O)N2CCSCCCC(=O)O)c1
9.30 | Cc1cccc(C[C@H](O)/C=C/[C@H]2CCC(=S)N2CCSCCCC(=O)O)c1

Target: Prostaglandin E2 receptor EP4 subtype (Rattus norvegicus, UniProt P43114)
Sequence (P43114 whole entry): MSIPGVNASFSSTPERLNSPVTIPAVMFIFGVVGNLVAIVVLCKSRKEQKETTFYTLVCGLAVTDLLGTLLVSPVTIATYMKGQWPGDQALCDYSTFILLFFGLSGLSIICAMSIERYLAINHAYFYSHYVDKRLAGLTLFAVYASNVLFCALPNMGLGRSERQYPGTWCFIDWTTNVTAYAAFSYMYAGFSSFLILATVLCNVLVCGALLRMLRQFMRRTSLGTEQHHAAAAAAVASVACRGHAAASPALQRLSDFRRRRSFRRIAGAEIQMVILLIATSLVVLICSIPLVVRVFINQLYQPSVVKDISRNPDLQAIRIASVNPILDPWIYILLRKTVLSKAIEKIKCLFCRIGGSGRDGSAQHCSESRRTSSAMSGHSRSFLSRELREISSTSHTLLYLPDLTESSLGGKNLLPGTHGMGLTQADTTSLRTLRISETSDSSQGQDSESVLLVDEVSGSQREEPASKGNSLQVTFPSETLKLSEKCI
Assay: Agonist activity at rat EP4 receptor expressed in CHO cells assessed as cAMP production after 10 mins by radioimmunoassay
Type: functional, cell-based
Settings: not given
Method in brief: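 CHO cells expressing rat EP4 seeded at 1×10^5 cells/well and grown 2 days. Washed with MEM, then 10 min at 37 °C in MEM with 2 µM diclofenac. Preincubated 10 min at 37 °C in assay medium with 1% BSA. Test compound added, 10 min at 37 °C. Stopped with ice-cold 10% trichloroacetic acid. cAMP measured by radioimmunoassay.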

Structure (SMILES) | pEC50
COCc1cccc(C[C@H](O)/C=C/[C@H]2CCC(=O)N2CCCCCCC(=O)O)c1 | 7.82
COCc1cccc(C[C@H](O)/C=C/[C@H]2CCC(=S)N2CCCCCCC(=O)O)c1 | 8.14

Further lines, results first:

pEC50 | Structure (SMILES)
7.48 | Cc1cccc(C[C@H](O)/C=C/[C@H]2COC(=O)N2CCSCCCC(=O)O)c1
8.72 | CCc1cccc(C[C@H](O)/C=C/[C@H]2CSC(=O)N2CCSCCCC(=O)O)c1
8.11 | Cc1cccc(C[C@H](O)/C=C/[C@H]2CCC(=S)N2CCSCCCC(=O)O)c1

System: not listed separately
Assay: Total clearance rat at 0.1 mg/kg, iv and 1 mg/kg, po
Type: ADME, organism-based
Settings: in vivo
Method in brief: as §2

Structure (SMILES) | clearance
COCc1cccc(C[C@H](O)/C=C/[C@H]2CCC(=O)N2CCCCCCC(=O)O)c1 | 35 mL/min/kg
COCc1cccc(C[C@H](O)/C=C/[C@H]2CCC(=S)N2CCCCCCC(=O)O)c1 | 102 mL/min/kg

The next lines start with the values.

clearance | Structure (SMILES)
47 mL/min/kg | Cc1cccc(C[C@H](O)/C=C/[C@H]2COC(=O)N2CCSCCCC(=O)O)c1
75 mL/min/kg | CCc1cccc(C[C@H](O)/C=C/[C@H]2CSC(=O)N2CCSCCCC(=O)O)c1
61 mL/min/kg | Cc1cccc(C[C@H](O)/C=C/[C@H]2CCC(=S)N2CCSCCCC(=O)O)c1

System: not listed separately
Assay: AUC in rat at 0.1 mg/kg, iv and 1 mg/kg, po
Type: ADME, organism-based
Settings: plasma
Method in brief: as §2

Structure (SMILES) | AUC
Cc1cccc(C[C@H](O)/C=C/[C@H]2COC(=O)N2CCSCCCC(=O)O)c1 | 16.1 ng·h/mL
CCc1cccc(C[C@H](O)/C=C/[C@H]2CSC(=O)N2CCSCCCC(=O)O)c1 | 19.5 ng·h/mL
COCc1cccc(C[C@H](O)/C=C/[C@H]2CCC(=S)N2CCCCCCC(=O)O)c1 | 20.6 ng·h/mL
Cc1cccc(C[C@H](O)/C=C/[C@H]2CCC(=S)N2CCSCCCC(=O)O)c1 | 29.9 ng·h/mL

Target: Prostaglandin E2 receptor EP2 subtype (Mus musculus, UniProt Q62053)
Sequence (Q62053 whole entry): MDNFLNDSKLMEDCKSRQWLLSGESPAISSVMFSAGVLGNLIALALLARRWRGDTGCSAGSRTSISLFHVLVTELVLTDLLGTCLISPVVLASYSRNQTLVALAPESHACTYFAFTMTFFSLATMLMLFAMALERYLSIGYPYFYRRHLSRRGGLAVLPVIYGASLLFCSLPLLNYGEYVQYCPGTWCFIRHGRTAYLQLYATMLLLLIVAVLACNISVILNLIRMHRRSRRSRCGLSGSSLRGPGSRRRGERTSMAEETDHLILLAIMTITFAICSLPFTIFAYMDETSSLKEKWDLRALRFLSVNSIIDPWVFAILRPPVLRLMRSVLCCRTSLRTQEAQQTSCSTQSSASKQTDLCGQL
Assay: Displacement of [3H]-PGE2 from mouse EP2 receptor expressed in CHO cells after 60 mins by liquid scintillation counter
Type: cell-based
Settings: not given
Method in brief: as §1

Structure (SMILES) | pKi
COCc1cccc(C[C@H](O)/C=C/[C@H]2CCC(=O)N2CCCCCCC(=O)O)c1 | < 5.00
COCc1cccc(C[C@H](O)/C=C/[C@H]2CCC(=S)N2CCCCCCC(=O)O)c1 | 5.85

Second part, the molecule after the results:

pKi | Structure (SMILES)
< 5.00 | Cc1cccc(C[C@H](O)/C=C/[C@H]2COC(=O)N2CCSCCCC(=O)O)c1
< 5.00 | CCc1cccc(C[C@H](O)/C=C/[C@H]2CSC(=O)N2CCSCCCC(=O)O)c1
5.77 | Cc1cccc(C[C@H](O)/C=C/[C@H]2CCC(=S)N2CCSCCCC(=O)O)c1

System: Rattus norvegicus
Assay: Inhibition of LPS induced TNF-alpha production in po dosed Sprague-Dawley rat administered 30 mins before LPS challenge measured after 90 mins by ELISA
Type: functional
Settings: not given
Method in brief: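 Seven-week-old Sprague–Dawley rats dosed orally with compound in sterile saline containing 20% HP-β-CD. LPS (1 mg/mL in sterile saline) given iv at 10 µg/2 mL/kg 30 min later. Blood drawn by aortic puncture into heparinized syringes 90 min after LPS. Plasma taken after centrifugation at 4 °C and frozen. Result given as ED50.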

Structure (SMILES) | ED50
COCc1cccc(C[C@H](O)/C=C/[C@H]2CCC(=O)N2CCCCCCC(=O)O)c1 | 1 mg/kg
Cc1cccc(C[C@H](O)/C=C/[C@H]2COC(=O)N2CCSCCCC(=O)O)c1 | > 1 mg/kg
CCc1cccc(C[C@H](O)/C=C/[C@H]2CSC(=O)N2CCSCCCC(=O)O)c1 | 1 mg/kg
COCc1cccc(C[C@H](O)/C=C/[C@H]2CCC(=S)N2CCCCCCC(=O)O)c1 | 3 mg/kg
Cc1cccc(C[C@H](O)/C=C/[C@H]2CCC(=S)N2CCSCCCC(=O)O)c1 | 1 mg/kg

System: Rattus norvegicus
Assay: Dose normalized cmax in rat at 1 mg/kg, po
Type: ADME, organism-based
Set-up: dose 1 mg/kg, route oral
Settings: in vivo
Method in brief: (§3)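 Rat PK after 1 mg/kg po and 0.1 mg/kg iv. Cmax and AUC normalized to a 1 mg/kg dose.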

Structure (SMILES) | Cmax/dose
COCc1cccc(C[C@H](O)/C=C/[C@H]2CCC(=O)N2CCCCCCC(=O)O)c1 | 1.6 ng/mL

Target: T2, Prostaglandin E2 receptor EP1 subtype (Mus musculus, UniProt P35375)
T2 sequence (P35375 whole entry): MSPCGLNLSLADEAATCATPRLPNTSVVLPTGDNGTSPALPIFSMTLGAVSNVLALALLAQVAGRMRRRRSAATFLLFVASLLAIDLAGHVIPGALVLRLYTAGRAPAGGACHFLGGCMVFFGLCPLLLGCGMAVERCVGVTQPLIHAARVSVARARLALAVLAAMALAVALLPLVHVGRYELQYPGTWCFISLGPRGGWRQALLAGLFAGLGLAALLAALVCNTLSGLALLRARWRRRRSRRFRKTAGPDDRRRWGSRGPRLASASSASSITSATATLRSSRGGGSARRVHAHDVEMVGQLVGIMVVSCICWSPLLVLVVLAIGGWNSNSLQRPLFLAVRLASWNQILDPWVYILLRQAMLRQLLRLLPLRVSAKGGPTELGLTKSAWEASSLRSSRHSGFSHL
Assay: Displacement of [3H]-PGE2 from mouse EP1 receptor expressed in CHO cells after 20 mins by liquid scintillation counter
Type: cell-based
Settings: not given
Method in brief: as §1

Structure (SMILES) | pKi
COCc1cccc(C[C@H](O)/C=C/[C@H]2CCC(=O)N2CCCCCCC(=O)O)c1 | < 5.00
COCc1cccc(C[C@H](O)/C=C/[C@H]2CCC(=S)N2CCCCCCC(=O)O)c1 | < 5.00

The remaining lines, values ahead:

pKi | Structure (SMILES)
5.36 | Cc1cccc(C[C@H](O)/C=C/[C@H]2COC(=O)N2CCSCCCC(=O)O)c1
5.34 | CCc1cccc(C[C@H](O)/C=C/[C@H]2CSC(=O)N2CCSCCCC(=O)O)c1
5.55 | Cc1cccc(C[C@H](O)/C=C/[C@H]2CCC(=S)N2CCSCCCC(=O)O)c1

System: not listed separately
Assay: Oral bioavailability in rat at 1 mg/kg
Type: ADME, organism-based
Settings: in vivo

Structure (SMILES) | bioavailability
COCc1cccc(C[C@H](O)/C=C/[C@H]2CCC(=O)N2CCCCCCC(=O)O)c1 | 1.2%
COCc1cccc(C[C@H](O)/C=C/[C@H]2CCC(=S)N2CCCCCCC(=O)O)c1 | 12.3%

Now from value to molecule:

bioavailability | Structure (SMILES)
4.5% | Cc1cccc(C[C@H](O)/C=C/[C@H]2COC(=O)N2CCSCCCC(=O)O)c1
8.6% | CCc1cccc(C[C@H](O)/C=C/[C@H]2CSC(=O)N2CCSCCCC(=O)O)c1
9.8% | Cc1cccc(C[C@H](O)/C=C/[C@H]2CCC(=S)N2CCSCCCC(=O)O)c1

System: Rattus norvegicus
Assay: Dose normalized AUC in rat at 1 mg/kg, po
Type: ADME, organism-based
Set-up: dose 1 mg/kg, route oral
Settings: in vivo
Method in brief: as §3

Structure (SMILES) | AUC/dose
COCc1cccc(C[C@H](O)/C=C/[C@H]2CCC(=O)N2CCCCCCC(=O)O)c1 | 6.4 ng·h/mL

System: not listed separately
Assay: Cmax in rat at 0.1 mg/kg, iv and 1 mg/kg, po
Type: ADME, organism-based
Settings: in vivo
Method in brief: as §2

Structure (SMILES) | Cmax
Cc1cccc(C[C@H](O)/C=C/[C@H]2COC(=O)N2CCSCCCC(=O)O)c1 | 5.4 ng/mL
CCc1cccc(C[C@H](O)/C=C/[C@H]2CSC(=O)N2CCSCCCC(=O)O)c1 | 10.4 ng/mL
COCc1cccc(C[C@H](O)/C=C/[C@H]2CCC(=S)N2CCCCCCC(=O)O)c1 | 6.5 ng/mL
Cc1cccc(C[C@H](O)/C=C/[C@H]2CCC(=S)N2CCSCCCC(=O)O)c1 | 3.4 ng/mL
